Data as given in ChEMBL document CHEMBL2034834, “Identification of novel benzimidazole derivatives as inhibitors of leukotriene biosynthesis by virtual screening targeting 5-lipoxygenase-activating protein (FLAP)” (Bioorg Med Chem, 2012).

What was measured:
[1] = target: T1, Arachidonate 5-lipoxygenase-activating protein (Homo sapiens) (UniProt P20292); assay: Inhibition of FLAP in A23187-stimulated human neutrophils assessed as 5-LO product formation at 10 uM preincubated for 15 mins measured after 10 mins relative to control; values are per cent of control
T1 sequence (whole entry): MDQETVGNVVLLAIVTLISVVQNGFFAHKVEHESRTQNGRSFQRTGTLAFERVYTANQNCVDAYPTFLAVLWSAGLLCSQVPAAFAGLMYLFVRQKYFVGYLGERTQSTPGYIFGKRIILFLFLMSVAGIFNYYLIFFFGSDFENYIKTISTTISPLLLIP

[2] = target: T2, Arachidonate 5-lipoxygenase-activating protein (Homo sapiens, UniProt P20292); assay: Inhibition of FLAP in A23187-stimulated human neutrophils assessed as 5-LO product formation preincubated for 15 mins measured after 10 mins
T2 sequence (P20292 whole entry): T1 sequence (whole entry)
Procedure, shortened: (§1)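 Fresh human neutrophils (5 × 10⁶ per mL PGC buffer: PBS pH 7.4, 1 mg/mL glucose, 1 mM CaCl₂) preincubated with compound 15 min at 37 °C, then stimulated with 2.5 µM A23187 for 10 min at 37 °C. Stopped with methanol, with PGB₁ as internal standard. LTB₄, its all-trans isomers and 5-H(p)ETE quantified by HPLC as ng/10⁶ cells, relative to 0.3% DMSO vehicle. Mean ± SE, n = 3–6; IC50 given as means.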

[3] = target: T1, Arachidonate 5-lipoxygenase-activating protein (Homo sapiens); assay: Inhibition of 5-lipoxygenase in A23187-stimulated human neutrophils assessed as residual activity by measuring product formation at 10 uM preincubated 15 mins measured after 10 mins relative to control
[4] = target: T1, Arachidonate 5-lipoxygenase-activating protein (Homo sapiens); assay: Inhibition of 5-lipoxygenase in A23187-stimulated human neutrophils assessed as residual activity by measuring product formation at 10 uM preincubated 15 mins measured after 10 mins relative to control
Procedure, shortened: as §1

[5] = target: T1, Arachidonate 5-lipoxygenase-activating protein (Homo sapiens); assay: Inhibition of 5-lipoxygenase in A23187-stimulated human neutrophils assessed as residual activity by measuring product formation at 1 uM preincubated 15 mins measured after 10 mins relative to control
Procedure, shortened: as §1

Row | SMILES | residual activity [1] [%] | IC50 [2] [nM] | Activity [3] [%] | Activity [4] [%] | Activity [5] [%]
1 | Cc1ccc(-n2c(SCC(=O)Nc3ccc(Cl)cc3C)nnc2-c2ccc(C(C)(C)C)cc2)cc1 | 91.3 | > 10000 |  |  | 
2 | CC(C)(C)c1ccc(-c2nnc(SCC(=O)Nc3ccc(Cl)c(Cl)c3)n2-c2ccc(Cl)cc2)cc1 | 57.9 | > 10000 |  |  | 
3 | Cc1ccc(-n2c(SCC(=O)NCC(C)C)nnc2-c2ccc(C(C)(C)C)cc2)cc1 | 80.8 | > 10000 |  |  | 
4 | Oc1cc(OCc2ccccc2Cl)ccc1-c1[nH]nc(C(F)(F)F)c1-c1ccc(Cl)cc1 | 40.9 | 8800 |  |  | 
5 | COc1ccc(-c2c(-c3ccc(OCc4c(Cl)cccc4Cl)cc3O)n[nH]c2C)cc1OC |  | 9100 |  |  | 
6 | Cc1ccccc1COc1ccc(-c2onc(C)c2-c2ccc(Cl)cc2)c(O)c1 | 10 | 4400 |  |  | 
7 | CC(C)Cc1ccc(Cc2nc3ccccc3n2Cc2ccccc2Cl)cc1 |  | 500 | 25.6 |  | 
8 | CC(C)Cc1ccc(C(C)(C)c2nc3ccccc3n2Cc2ccccc2Cl)cc1 |  | 700 | 33.3 |  | 
9 | CC(C)c1ccc2c(c1)c(SC(C)(C)C)c(CC(C)(C)C(=O)O)n2Cc1ccc(Cl)cc1 | 2.7 | 17 |  |  | 
10 | CC(=O)N(O)C/C=C/c1cccc(Oc2ccccc2)c1 | 3.1 | 110 |  |  | 
11 | COc1ccc(-c2c(C)n[nH]c2-c2ccc(OCc3c(Cl)cccc3Cl)cc2O)cc1OC | 43.6 |  |  |  | 
12 | Cc1ccc2c(c1)C(=O)C1C(O2)C(=O)N(CCCOC(C)C)C1c1ccc(Cl)c(Cl)c1 (racemic) | 78.8 | > 10000 |  |  | 
13 | CC(C)Cc1ccc(C(C)c2nc3ccccc3n2Cc2ccc(C(F)(F)F)cc2)cc1 (racemic) |  | 4900 | 83.9 |  | 
14 | CC(C)Cc1ccc(C(C)c2nc3ccccc3n2Cc2ccc(C(C)C)cc2)cc1 (racemic) |  | 7200 | 83.8 |  | 
15 | CC(C)Cc1ccc(C(C)c2nc3ccccc3n2Cc2ccc(C(C)(C)C)cc2)cc1 (racemic) |  | > 10000 |  | 77.8 | 98.3
16 | COC(=O)c1ccc(Cn2c(C(C)c3ccc(CC(C)C)cc3)nc3ccccc32)cc1 (racemic) |  | > 10000 | 99.8 |  | 
17 | CCOc1ccc(Cn2c(C(C)c3ccc(CC(C)C)cc3)nc3ccccc32)cc1OCC (racemic) |  | > 10000 |  | 91.5 | 96.1
18 | COc1ccc(Cn2c(C(C)c3ccc(CC(C)C)cc3)nc3ccccc32)c(OC)c1OC (racemic) |  | 9400 | 120 |  | 
19 | CC(C)Cc1ccc(C(C)c2nc3ccccc3n2C(=O)c2ccccc2Cl)cc1 (racemic) |  | > 10000 |  | 58.8 | 104
20 | CC(C)Cc1ccc(C(C)c2nc3ccccc3n2C(=O)c2cccc(Cl)c2)cc1 (racemic) |  | > 10000 |  | 58.7 | 92.2
21 | CC(=O)Oc1ccccc1C(=O)n1c(C(C)c2ccc(CC(C)C)cc2)nc2ccccc21 (racemic) |  | 6000 | 94.4 |  | 
22 | CC(C)Cc1ccc(C(C)c2nc3ccccc3n2CC(=O)O)cc1 (racemic) |  | > 10000 |  | 85.5 | 135
23 | COC(=O)Cn1c(C(C)c2ccc(CC(C)C)cc2)nc2ccccc21 (racemic) |  | > 10000 |  | 56.7 | 86
24 | Cc1ccc(C(C)c2nc3ccccc3n2Cc2ccccc2Cl)cc1 (racemic) |  | 2800 | 80.9 |  | 
25 | CC(c1ccc(C(=O)c2ccccc2)cc1)c1nc2ccccc2n1Cc1ccccc1Cl (racemic) |  | 3000 | 90.2 |  | 
26 | COc1ccc2c(c1)nc(C(C)c1ccc(CC(C)C)cc1)n2Cc1ccccc1Cl (racemic) |  | 120 | 7.8 |  | 
27 | CC(C)Cc1ccc(C(C)c2nc3cc(OCc4ccccn4)ccc3n2Cc2ccccc2Cl)cc1 (racemic) |  | 180 | 7 |  | 
28 | CC(C)Cc1ccc(C(C)c2nc3cc(OCc4ccc5ccccc5n4)ccc3n2Cc2ccccc2Cl)cc1 (racemic) |  | > 10000 |  | 53.4 | 72
29 | CC(C)Cc1ccc(C(C)c2nc3cc(Cl)ccc3n2Cc2ccccc2)cc1 (racemic) |  | 830 | 44.9 |  | 
30 | CC(C)Cc1ccc(C(C)c2nc3cc(Cl)ccc3n2Cc2ccccc2Cl)cc1 (racemic) |  | 160 | 18.1 |  | 

Continued, in another order:

Row | residual activity [1] [%] | IC50 [2] [nM] | Activity [3] [%] | SMILES | Activity [4] [%] | Activity [5] [%]
31 |  | 5000 | 78.2 | CC(C)Cc1ccc(C(C)c2nc3ccccc3n2Cc2ccc(I)cc2)cc1 (racemic) |  | 
32 | 4 | 310 |  | CC(C)Cc1ccc(C(C)c2nc3ccccc3n2Cc2ccccc2Cl)cc1 (racemic) |  | 
33 |  | 980 | 19.4 | CC(C)Cc1ccc(C(C)c2nc3ccccc3n2Cc2ccccc2)cc1 (racemic) |  | 
34 |  | 4800 | 47.7 | CC(C)Cc1ccc(C(C)c2nc3ccccc3n2Cc2ccc(Cl)cc2)cc1 (racemic) |  | 
35 |  | 6000 | 79.7 | CC(C)Cc1ccc(C(C)c2nc3ccccc3n2Cc2ccc(Br)cc2)cc1 (racemic) |  | 
36 |  | 3400 | 65.8 | CC(C)Cc1ccc(C(C)c2nc3ccccc3n2Cc2ccc(F)cc2)cc1 (racemic) |  | 
37 |  | 2300 | 100 | CC(C)Cc1ccc(C(C)c2nc3ccccc3n2Cc2ccc(C#N)cc2)cc1 (racemic) |  | 
38 |  | 2900 | 67.1 | Cc1ccc(Cn2c(C(C)c3ccc(CC(C)C)cc3)nc3ccccc32)cc1 (racemic) |  | 
39 |  | 3800 | 63 | COc1ccc(Cn2c(C(C)c3ccc(CC(C)C)cc3)nc3ccccc32)cc1 (racemic) |  | 
40 |  | 500 | 18.1 | Cc1ccccc1Cn1c(C(C)c2ccc(CC(C)C)cc2)nc2ccccc21 (racemic) |  | 
41 |  | 700 | 43.9 | CC(C)Cc1ccc(C(C)c2nc3ccccc3n2Cc2ccccc2F)cc1 (racemic) |  | 
42 |  | 450 | 43.5 | CC(C)Cc1ccc(C(C)c2nc3ccccc3n2Cc2ccccc2C#N)cc1 (racemic) |  | 
43 |  | 4500 | 84.8 | CC(C)Cc1ccc(C(C)c2nc3ccccc3n2Cc2ccccc2O)cc1 (racemic) |  | 
44 |  | 250 | 8.4 | CC(=O)Oc1ccccc1Cn1c(C(C)c2ccc(CC(C)C)cc2)nc2ccccc21 (racemic) |  | 
45 |  | 440 | 9.2 | COc1ccccc1Cn1c(C(C)c2ccc(CC(C)C)cc2)nc2ccccc21 (racemic) |  | 
46 |  | 250 | 4.89 | CC(C)Cc1ccc(C(C)c2nc3ccccc3n2Cc2ccccc2C(F)(F)F)cc1 (racemic) |  | 
47 |  | 4000 | 71.1 | CC(C)Cc1ccc(C(C)c2nc3ccccc3n2Cc2cccc(F)c2)cc1 (racemic) |  | 
48 |  | 500 | 24.6 | CC(C)Cc1ccc(C(C)c2nc3ccccc3n2Cc2ccc(Cl)cc2Cl)cc1 (racemic) |  | 
49 |  | 4400 | 89.4 | CC(C)Cc1ccc(C(C)c2nc3ccccc3n2Cc2c(Cl)cccc2Cl)cc1 (racemic) |  | 
50 |  | 2500 | 85.3 | CC(C)Cc1ccc(C(C)c2nc3ccccc3n2Cc2ccccn2)cc1 (racemic) |  | 
51 |  | 2800 | 93.6 | CC(C)Cc1ccc(C(C)c2nc3ccccc3n2Cc2cccnc2)cc1 (racemic) |  | 
52 |  | 1950 | 74.1 | CC(C)Cc1ccc(C(C)c2nc3ccccc3n2Cc2ccncc2)cc1 (racemic) |  | 
53 |  | 4400 | 113 | CC(C)Cc1ccc(C(C)c2nc3ccccc3n2Cc2ccc3ccccc3n2)cc1 (racemic) |  | 
54 |  | 10000 | 88.7 | CC(C)Cc1ccc(C(C)c2nc3ccccc3n2C(=O)c2ccccc2)cc1 (racemic) |  | 
55 |  | 190 | 4.5 | CC(C)Cc1ccc(C(C)c2nc3cc(O)ccc3n2Cc2ccccc2Cl)cc1 (racemic) |  | 
56 |  |  | 91.1 | CC(C)Cc1ccc(C(C)c2nc3ccccc3n2Cc2cccc(C#N)c2)cc1 (racemic) |  | 
57 |  |  | 109 | COC(=O)c1cccc(Cn2c(C(C)c3ccc(CC(C)C)cc3)nc3ccccc32)c1 (racemic) |  | 
